Assay outcomes (PubChem BioAssay)
Sampled rows, rich in hits. Any-hit rate of the full collection: about 2.6%.
SKN-1 block – blocks SKN-1 activity in C. elegans | C. elegans VP596 Pgst-4::GFP/RFP ratio, acrylamide-induced, 24 h | inhibition, % at 21.8 µM | hit rate 0.49% among 360,000 | AID 624304;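 active = interference check ratio from 0.5 to 1.5 plus GFP to RFP signal ratio inhibition reaching or exceeding a fixed threshold, cut at about 30% in these data, passing the limit was not always enough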
GRK2 inh – inhibitors of human GRK2 displacing RNA aptamer; inhibition of aptamer binding, % at 10 µM; hit rate 0.59% among 330,000; AID 488847; bead flow cytometry, FAM-aptamer displacement from GRK2;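 active = inhibition of aptamer binding above 40%, roughly 3 SD of noise, on plates passing a quality check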;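 note: median bead fluorescence of bound FAM aptamer so fluorescent compounds give negative values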
Target sequence (P25098 whole entry, looked up): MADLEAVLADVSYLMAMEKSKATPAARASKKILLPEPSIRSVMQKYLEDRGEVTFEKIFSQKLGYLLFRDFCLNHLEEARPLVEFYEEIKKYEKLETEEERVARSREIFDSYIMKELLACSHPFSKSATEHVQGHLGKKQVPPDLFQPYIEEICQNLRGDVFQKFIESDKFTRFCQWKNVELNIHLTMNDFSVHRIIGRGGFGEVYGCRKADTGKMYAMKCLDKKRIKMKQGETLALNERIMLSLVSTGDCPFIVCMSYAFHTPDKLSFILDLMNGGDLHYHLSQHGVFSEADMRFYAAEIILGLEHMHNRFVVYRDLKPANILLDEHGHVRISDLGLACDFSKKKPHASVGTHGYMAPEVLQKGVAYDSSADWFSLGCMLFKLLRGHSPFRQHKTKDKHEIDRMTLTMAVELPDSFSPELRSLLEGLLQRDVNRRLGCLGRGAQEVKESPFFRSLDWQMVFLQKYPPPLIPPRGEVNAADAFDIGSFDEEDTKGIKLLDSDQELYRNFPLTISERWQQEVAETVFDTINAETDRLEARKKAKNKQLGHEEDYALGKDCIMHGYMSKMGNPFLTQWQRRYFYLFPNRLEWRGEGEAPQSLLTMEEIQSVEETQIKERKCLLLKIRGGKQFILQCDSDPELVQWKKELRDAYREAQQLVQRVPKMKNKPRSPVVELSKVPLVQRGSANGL
Rce1 inhib – yeast Ras-converting enzyme inhibition; yeast membranes, quenched prenylated peptide cleavage fluorescence; calls only; hit rate 0.27% among 290,000; AID 2563;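 active = fall in fluorescence gain of 50% or more versus controls, with final raw signal at or below 3038400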;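 note: plate controls were neutral control wells for no effect and wells lacking membranes for full effect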
Myeloid diff MLP – myeloid differentiation induction | ER-HoxA9 myeloid progenitors, lysozyme-GFP differentiation, flow cytometry | calls only at 10 µM | hit rate 1% among 360,000 | AID 624256;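 active = normalized GFP-positive differentiation at or above the plate's own cutoff, the solvent-only control mean plus 3 SD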;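 note: cells exposed to compound for four days before flow analysis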
T cell HTS – T cell immune modulation candidate; response (vesicle binding), % at 7 µM; hit rate 0.068% among 330,000; AID 2052; 2C CD8+ T cell-vesicle binding, flow cytometry; stronger effect = lower value;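 active = response, share of CD8 T cells binding vesicles, and their 90th percentile fluorescence all below set limits, cut at about 80% in these data, passing the limit was not always enough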;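 note: values below 100% mean blocked vesicle binding to the CD8+ T cells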
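Material: 2C TCR transgenic mouse naive CD8+ T cells, MACS-purified. Also added: QL9-charged Drosophila Ld/ICAM-1/B7-1 vesicles. Timing: binding 1.5 h at 37 °C. Measured by: high-throughput flow cytometry with anti-B7-1 and anti-CD8 staining. Read-out: percent CD8+ FL2 mean versus row control. Controls: Unloaded micro-vesicles (low), QL9 vesicles with 0.7% DMSO (high).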
Rin1-Abl PPI inh – inhibitors of human Rin1-Abl protein interaction | P00519+Q13671 | TR-FRET Rin1/Abl binding, biochemical | inhibition, % at 7.35 µM | hit rate 0.4% among 360,000; in the data active = inhibition above about 5%, passing the limit was not always enough
Numbers without * were called inactive; i = inactive; . = not tested or not shown; + = active, no number.

SMILES | SKN-1 block | GRK2 inh | Rce1 inhib | Myeloid diff MLP | T cell HTS | Rin1-Abl PPI inh
CC(C)CC(=O)Nc1nnc(S(=O)(=O)N2c3ccccc3CC2C)s1 (centres undefined) | -10.8 | 1.0 | i | i | i | -0.1
Cc1cc(C)c(C)c(S(=O)(=O)N2CCN(C(=O)c3cc(=O)[nH]c4ccccc34)CC2)c1C | 14.6 | 0.0 | i | + | 378.3 | -0.8
CC(C)N(C(=O)[C@H]1C[C@H](CC(=O)NCCN2CCOCC2)C(=O)N2CCc3c([nH]c4cc(-c5ccco5)ccc34)[C@]12C)C(C)C | -5.8 | 0.0 | . | i | . | -2.1
CN(C)CCN(C(=O)c1ccc2ccccc2c1)c1nc2ccc(F)cc2s1 | -0.9 | 0.0 | + | i | 237.2 | 2.8
COc1ccc(-n2ncc3c2CC(C)(C)CC3NC(=O)CCN2CCCCC2=O)cc1 (centres undefined) | -9.1 | 0.0 | i | + | 430.5 | -1.3
CCc1c(C)nc(SCC(=O)NNC(=O)Cc2ccc(OC)cc2)[nH]c1=O | -2.9 | 0.0 | i | i | 590.9 | -1.4
CC(=O)Oc1c(C)c(C)c2c(c1C)CC[C@@](C)(CCC[C@H](C)CCC[C@H](C)CCCC(C)C)O2 | -1.9 | 0.0 | . | + | 878.7 | 0.4
CN(Cc1ccccc1)S(=O)(=O)c1ccc2[nH]c(=O)ccc2c1 | 9.3 | 2.0 | i | i | 692.2 | -1.2
CC1=NN(c2ccccc2)C(=O)/C1=C\C=C1\N(C)c2ccccc2C1(C)C | 37.8* | 0.0 | i | i | 280.6 | -11.0
O=C(COc1cccc(Cl)c1)Nc1cc(S(=O)(=O)N2CCOCC2)ccc1N1CCOCC1 | 0.7 | 0.0 | i | + | 451.6 | -1.1
OC(CN1CCNCC1)Cn1ccc2ccccc21 (centres undefined) | . | 0.0 | i | . | 528.7 | .
O=C(O)c1ccc(S(=O)(=O)NC2CCCCCC2)cc1 | 13.9 | 10.0 | i | i | 354.6 | -1.4
FC(F)(F)c1cc(-c2ccccn2)nc2cc(-c3ccccc3)nn12 | -0.2 | 0.0 | i | i | 156.0 | -1.1
CC(C)=CCC/C(C)=C/CNC(=O)C[C@H]1C[C@H](C(=O)N2CCCCC2)[C@@]2(CCc3ccccc3)c3[nH]c4cc(CCC(=O)N(C)C)ccc4c3CCN2C1=O | 1.1 | 4.0 | . | + | . | 0.2
CCOc1ccc(NC(=O)CN(C)C(=O)CN2C(=O)c3ccc([N+](=O)[O-])cc3C2=O)cc1OCC | -2.1 | . | . | i | . | -0.5
N#Cc1cccnc1N1CCN(C(C(=O)NC2CCCC2)c2ccco2)CC1 (centres undefined) | -2.3 | . | . | i | . | .
N#C/C(=C/c1ccc(O)c(O)c1)c1nc2ccccc2[nH]1 | -2.7 | 0.0 | i | + | 408.3 | 1.4
COc1ccc(-c2ccc3oc(-c4ccc(OC)cc4)c(-c4ccc(OC)cc4)c3c2)cc1 | -3.0 | . | + | i | . | 1.4
O=S(=O)(NCc1nnc2ccccn12)c1ccc(Cl)cc1 | -0.7 | 4.0 | . | i | 378.6 | 1.5
O=C(CCN1CCCCO1)N1CCCC(Nc2ccc(F)cc2)C1 (centres undefined) | 7.2 | 0.0 | i | i | 399.1 | -1.3
COCOCCn1cc(CN2CCS(=O)(=O)N(Cc3ccc(-c4cccc(N(C)C)c4)cc3)C(C(C)C)C2=O)nn1 (centres undefined) | 35.7* | . | . | i | . | 2.6
CN(C)c1cc(O)c(C(=S)Nc2ccccc2)c(N(C)C)c1 | 0.1 | 3.0 | + | i | 824.3 | -4.5
CC(C)N1CCN(Cc2cccc(-n3cccn3)c2)CC1CCO (centres undefined) | -0.7 | 4.0 | i | i | 70.0 | -0.6
CCc1c(C)nc(SCC(=O)Nc2nc(-c3ccc(OC)cc3)cs2)[nH]c1=O | -1.7 | 2.0 | i | i | 52.7* | 0.6
COc1ccccc1N1CCN(CCC(=O)Nc2ccc3c(c2)OCO3)CC1 | 48.5* | 0.0 | . | i | 522.4 | 1.4
SMILES | SKN-1 block | GRK2 inh | Rce1 inhib | Myeloid diff MLP | T cell HTS | Rin1-Abl PPI inh
O=C(Cn1c(=O)cnc2ccccc21)Nc1cc(Cl)ccc1N1CCOCC1 | 17.8 | 0.0 | . | + | 897.7 | -2.2
CCOCCCNc1nc2c(C)cccn2c(=O)c1/C=C1\SC(=S)N(C(C)CC)C1=O (centres undefined) | 76.3 | 0.0 | i | + | 347.8 | -0.8
CCn1c(SCC(=O)Nc2ccc3c(c2)OCO3)nc2c(c1=O)SC(C)C2 (centres undefined) | -8.0 | 3.0 | i | + | 900.0 | 1.0
COc1ccccc1CNC(=O)c1ccccc1N | -0.9 | 0.0 | + | i | 362.8 | 1.4
O=C(Nc1ccccc1)n1ccc(-c2ccc(-n3ccnc3)cc2)n1 | . | 1.0 | + | . | 131.3 | .
CC(=O)C1=CCC(c2ccc(F)cc2)N(S(=O)(=O)c2ccc(C)cc2)C1 (centres undefined) | -10.2 | . | . | i | . | 3.5
COCCCNC(=O)c1cn(CC(C)C)c(=O)c2c1c1ccccc1n2C | 50.4* | 1.0 | i | i | 455.6 | -6.0
Cc1c(S(=O)(=O)c2ccccn2)c(N)n(Cc2ccccc2Cl)c1C | 15.8 | 0.0 | i | + | 587.5 | 0.4
Cc1ccc(CN2C(=O)C(F)(F)Oc3ccc(C)cc32)cc1 | 9.8 | . | . | i | . | 4.3
COc1ccc(CCNC(=O)CCNC(=O)c2ccc(Br)cc2)cc1OC | -3.7 | 1.0 | i | i | 153.5 | -3.8
CCOc1ccc(N(Cc2ccc(OC)c(OC)c2)C(=O)c2ccco2)cc1 | 11.4 | 1.0 | i | i | 348.8 | 4.1
CC1CC(C)CN(C(=O)COC(=O)CN2C(=O)c3ccccc3C2=O)C1 (centres undefined) | 7.2 | 1.0 | . | i | 274.4 | 1.2
O=C(c1ccncc1)N(Cc1ccccc1)Cc1nc2ccccc2c(=O)[nH]1 | 6.9 | 7.0 | i | + | 262.9 | 1.3
COc1cc(S(=O)(=O)N2CCN(C(=O)c3ccco3)CC2)ccc1Cl | 7.4 | 1.0 | i | i | 98.5 | -2.6
O=C(NC1CCCC1)C1C(c2ccc(C(F)(F)F)cc2)=Nc2ccccc2N1C(=O)c1ccco1 (centres undefined) | 40.9* | . | . | i | . | .
COc1nc(-c2ccccc2)ccc1-c1noc(-c2cccnc2)n1 | 5.0 | 1.0 | i | i | 295.9 | 0.4
CN(C)/C=N/c1c(C#N)cnn1-c1ncnc2sc(-c3ccccc3)cc12 | 7.2 | 0.0 | + | i | 168.5 | 0.1
Fc1ccccc1/C=N/Nc1nc(-c2ccccn2)nc2ccccc12 | . | 2.0 | i | . | 737.0 | .
COc1cc2c(cc1OC)-c1nc3ccccc3c(=O)n1C(C)(C)C2 | 6.3 | 0.0 | i | + | 133.6 | 2.8
CCOC(=O)c1c(C)[nH]c(O)c1C=Nc1ccc(C(F)(F)F)cc1 | 60.5* | 1.0 | i | i | 126.9 | -1.1
O=C(COC(=O)c1cnccn1)NCc1ccc2c(c1)OCO2 | -2.8 | 0.0 | i | i | 269.5 | -3.4
CCN1CCN(S(=O)(=O)c2ccc(Cl)c(C(=O)N(CCc3ccccc3)Cc3ccccc3)c2)CC1 | -12.8 | . | . | + | . | -0.8
